Reference: ChEMBL document CHEMBL1221214, “Cytosporone B is an agonist for nuclear orphan receptor Nur77” (Nat Chem Biol, 2008)
Active and inactive are the calls of the source. The calls are words filed in the database; no cut-off is given here.

Key:
[1] = target: Nuclear receptor subfamily 4 group A member 1 (Mus musculus) (UniProt P12813); test: Agonist activity at Nur77 in Nr4a1 deficient mouse C57BL/6 assessed as glucose-6-phosphatase mRNA at 50 mg/kg, ip by real-time PCR analysis; assay type: functional, organism-based; set-up: dose 50 mg/kg
[2] = target: T1, Nuclear receptor subfamily 4immunitygroup A member 1 (Homo sapiens, UniProt P22736); test: Induction of SRC1-enhanced Nur77 transactivational activity in human BGC823 cells after 12 hrs by luciferase/beta-galactosidase reporter assay; assay type: cell-based; conditions: BGC-823
Procedure, shortened: (§1)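 BGC-823 cells cotransfected with or without SRC-1, SRC-2 or SRC-3, plus NurRE-luciferase reporter and β-galactosidase, then treated for 12 h at a range of concentrations. Fold induction is each luciferase activity relative to non-SRC transfection at the same concentration.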

Mus musculus [3] = test: Increase in blood glucose level in wild-type mouse C57BL/6 at 50 mg/kg, ip within 30 mins; assay type: functional; conditions: route intraperitoneal
Procedure, shortened: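 C57BL/6 mice (wild-type or Nr4a1-/-, six weeks old) fasted 16 h with water, then given 50 mg kg-1 intraperitoneally. DMSO (50 μl) or injection without vehicle served as controls. Tail-vein blood glucose was read by glucometer at 15, 30, 60, 90, 120, 180 and 300 min. Means ± s.e.m.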

[4] = target: T1, Nuclear receptor subfamily 4immunitygroup A member 1; test: Induction of Nur77-SRC2 interaction in HEK293T cells by GST-pull-down assay; assay type: cell-based; conditions: HEK-293T
Procedure, shortened: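 293T cells transfected with Flag-SRC-1, -2 or -3 and treated at 10⁻⁶ M for 3 h. Lysates were incubated with GST-Nur77 or GST alone, and bound SRC was detected by pull-down against input levels.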

[5] = target: Nuclear receptor subfamily 4 group A member 1 (Mus musculus) (UniProt P12813); test: Agonist activity at Nur77 in insulin treated mouse C57BL/6 assessed as glucose-6-phosphatase mRNA after 60 mins by real-time PCR relative to control; assay type: functional
[6] = target: T1, Nuclear receptor subfamily 4immunitygroup A member 1; test: Agonist activity at nuclear orphan receptor Nur77 in human BGC823 cells bearing beta-galactosidase expression vector assessed as transcriptional activation of retinoic acid receptor response element after 12 hrs by luciferase assay; assay type: functional, cell-based; conditions: BGC-823
[7] = target: T1, Nuclear receptor subfamily 4immunitygroup A member 1; test: Binding affinity to nuclear orphan receptor Nur77-DNA binding domain at 5 uM by fluorescence quenching analysis
[8] = target: T1, Nuclear receptor subfamily 4immunitygroup A member 1; test: Agonist activity at nuclear orphan receptor Nur77 expressed in human BGC823 cells co-transfected with fused GAL4-Nur77 assessed as transactivation after 12 hrs by luciferase reporter gene assay; assay type: functional, cell-based, BGC-823
[9] = target: T1, Nuclear receptor subfamily 4immunitygroup A member 1; test: Agonist activity at Nur77 expressed in human BGC823 cells assessed as Nr4a1mRNA expression by real-time PCR; assay type: functional, cell-based; conditions: BGC-823
[10] = Antiproliferative activity against human H1299 cells assessed as number of viable cells after 72 hrs by MTT assay; assay type: functional, NCI-H1299
[11] = target: Nuclear receptor subfamily 4 group A member 1 (Mus musculus) (UniProt P12813); test: Agonist activity at Nur77 in wild-type mouse C57BL/6 assessed as phosphofructokinase mRNA at 50 mg/kg, ip after 300 mins by real-time PCR analysis; assay type: functional, organism-based; set-up: dose 50 mg/kg
[12] = target: T1, Nuclear receptor subfamily 4immunitygroup A member 1; test: Agonist activity at nuclear orphan receptor Nur77 in human BGC823 cells bearing beta-galactosidase expression vector assessed as transcriptional activation of estrogen receptor reporter gene after 12 hrs by luciferase assay; assay type: functional, cell-based; conditions: BGC-823
NIH3T3 = test: Antiproliferative activity against mouse NIH/3T3 cells assessed as number of viable cells after 72 hrs by MTT assay; assay type: functional, cell-based
BGC-823 [13] = test: Induction of Nur77 mediated apoptosis in human BGC823 cells transfected with si-Nur77 at 5 uM after 48 hrs by flow cytometry assay; assay type: functional; conditions: in the assay text read “5 ug/ml” for “5 uM”
Procedure, shortened: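 BGC-823 gastric cancer cells, transfected or not with Nur77 siRNA or scrambled control siRNA, then exposed to 5 μg ml-1 for 48 h. Apoptotic cells were counted by flow cytometry.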

[14] = target: T1, Nuclear receptor subfamily 4immunitygroup A member 1; test: Binding affinity to NuR77-LBD receptor expressed in human BGC823 cells; assay type: cell-based, BGC-823
BGC-823 [15] = test: Induction of SRC3 recruitment to NurRE in human BGC823 cells after 12 hrs by luciferase/beta-galactosidase reporter assay; assay type: functional, cell-based; procedure, shortened: as §1
[16] = target: Nuclear receptor subfamily 4 group A member 1 (Mus musculus) (UniProt P12813); test: Agonist activity at Nur77 in wild-type mouse C57BL/6 assessed as hexokinase gene at 50 mg/kg, ip within 30 to 300 mins by real-time PCR analysis; assay type: functional, organism-based; set-up: dose 50 mg/kg
[17] = target: Nuclear receptor subfamily 4 group A member 1 (Mus musculus) (UniProt P12813); test: Agonist activity at Nur77 in Nr4a1 deficient mouse C57BL/6 assessed as fructose-1,6-bisphosphatase mRNA at 50 mg/kg, ip by real-time PCR analysis; assay type: functional, organism-based; set-up: dose 50 mg/kg
BGC-823 [18] = test: Induction of Nur77 mediated apoptosis in human BGC823 cells assessed as nuclear DNA condensation by flow cytometry assay; assay type: functional, cell-based
[19] = target: T1, Nuclear receptor subfamily 4immunitygroup A member 1; test: Agonist activity at nuclear orphan receptor Nur77 expressed in human BGC823 cells co-transfected with pLuc-2900 containing Nr4a1 promoter assessed as transcriptional activity; assay type: functional, cell-based; conditions: BGC-823
[20] = target: Nuclear receptor subfamily 4 group A member 1 (Mus musculus) (UniProt P12813); test: Agonist activity at Nur77 in wild-type mouse assessed as transcriptional activation of luciferase reporter gene relative to control; assay type: functional
Procedure, shortened: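 Nur77, NurRE-luciferase reporter and β-galactosidase combined with in vivo transfection reagent and injected into tail vein of wild-type or Nr4a1-/- C57BL/6 mice (n = 5/group); 5 h later DMSO (50 μl) or Csn-B 50 mg kg-1 ip; liver lysate luciferase read 24 h post-injection; means ± s.e.m.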

BGC-823 [21] = test: Induction of SRC2 recruitment to NurRE in human BGC823 cells after 12 hrs by luciferase/beta-galactosidase reporter assay; assay type: functional, cell-based; procedure, shortened: as §1
[22] = target: T1, Nuclear receptor subfamily 4immunitygroup A member 1; test: Binding affinity to Nur77 receptor expressed in human BGC823 cells; assay type: cell-based, BGC-823
[23] = target: Nuclear receptor subfamily 4 group A member 3 (Homo sapiens) (UniProt Q92570); test: Agonist activity at nuclear orphan receptor NOR1 expressed in human BGC823 cells co-transfected with fused GAL4-NOR1(LBD) assessed as transactivation after 12 hrs by transactivation assay; assay type: functional, cell-based; conditions: BGC-823
[24] = target: T1, Nuclear receptor subfamily 4immunitygroup A member 1; test: Agonist activity at Nur77 expressed in human gastric cancer BGC823 assessed as transactivation in presence of siRNA against Nur77; assay type: functional; conditions: Stomach
[25] = target: Nuclear receptor subfamily 4 group A member 1 (Mus musculus) (UniProt P12813); test: Agonist activity at Nur77 in wild-type mouse C57BL/6 assessed as hexokinase mRNA at 50 mg/kg, ip after 300 mins by real-time PCR analysis; assay type: functional, organism-based; set-up: dose 50 mg/kg
Mus musculus [26] = species on record: Mus musculus; test: Antiproliferative activity against mouse ME-Hep4 cells assessed as number of viable cells after 72 hrs by MTT assay; assay type: functional, cell-based
BGC-823 [27] = test: Induction of Nur77 mediated apoptosis in human BGC823 cells at 5 ug/ml after 48 hrs by flow cytometry assay
[28] = target: T1, Nuclear receptor subfamily 4immunitygroup A member 1; test: Binding affinity to nuclear orphan receptor Nur77 assessed as conformational change in receptor by CD spectroscopic
[29] = target: Nuclear receptor subfamily 4 group A member 1 (Mus musculus) (UniProt P12813); test: Agonist activity at Nur77 in Nr4a1-/- mouse transfected withGAL4-Y453A assessed as transcriptional activation of luciferase reporter gene
[30] = target: T1, Nuclear receptor subfamily 4immunitygroup A member 1; test: Agonist activity at nuclear orphan receptor Nur77 expressed in human BGC823 cells co-transfected with fused GAL4-LBD assessed as transactivation after 12 hrs by luciferase reporter gene assay; assay type: functional, cell-based, BGC-823

T1 sequence (P22736 whole entry): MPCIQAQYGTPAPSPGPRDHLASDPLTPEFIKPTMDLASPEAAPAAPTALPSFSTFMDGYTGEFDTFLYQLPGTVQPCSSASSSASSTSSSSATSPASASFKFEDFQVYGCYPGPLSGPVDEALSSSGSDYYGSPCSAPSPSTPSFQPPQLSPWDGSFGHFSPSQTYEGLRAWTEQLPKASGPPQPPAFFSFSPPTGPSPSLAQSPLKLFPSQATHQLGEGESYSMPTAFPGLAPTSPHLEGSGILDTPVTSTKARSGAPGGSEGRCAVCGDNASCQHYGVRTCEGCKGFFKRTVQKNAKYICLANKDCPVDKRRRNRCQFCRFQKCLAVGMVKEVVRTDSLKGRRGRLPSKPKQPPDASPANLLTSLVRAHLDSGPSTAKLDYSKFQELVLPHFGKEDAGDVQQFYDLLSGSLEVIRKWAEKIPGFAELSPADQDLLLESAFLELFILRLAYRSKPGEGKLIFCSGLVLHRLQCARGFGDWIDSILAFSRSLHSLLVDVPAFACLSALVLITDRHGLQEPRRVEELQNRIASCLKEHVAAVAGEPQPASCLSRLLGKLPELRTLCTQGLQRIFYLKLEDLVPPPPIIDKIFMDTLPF
Nuclear receptor subfamily 4 group A member 1 (Mus musculus), sequence (P12813 whole entry, the tested form may be a part): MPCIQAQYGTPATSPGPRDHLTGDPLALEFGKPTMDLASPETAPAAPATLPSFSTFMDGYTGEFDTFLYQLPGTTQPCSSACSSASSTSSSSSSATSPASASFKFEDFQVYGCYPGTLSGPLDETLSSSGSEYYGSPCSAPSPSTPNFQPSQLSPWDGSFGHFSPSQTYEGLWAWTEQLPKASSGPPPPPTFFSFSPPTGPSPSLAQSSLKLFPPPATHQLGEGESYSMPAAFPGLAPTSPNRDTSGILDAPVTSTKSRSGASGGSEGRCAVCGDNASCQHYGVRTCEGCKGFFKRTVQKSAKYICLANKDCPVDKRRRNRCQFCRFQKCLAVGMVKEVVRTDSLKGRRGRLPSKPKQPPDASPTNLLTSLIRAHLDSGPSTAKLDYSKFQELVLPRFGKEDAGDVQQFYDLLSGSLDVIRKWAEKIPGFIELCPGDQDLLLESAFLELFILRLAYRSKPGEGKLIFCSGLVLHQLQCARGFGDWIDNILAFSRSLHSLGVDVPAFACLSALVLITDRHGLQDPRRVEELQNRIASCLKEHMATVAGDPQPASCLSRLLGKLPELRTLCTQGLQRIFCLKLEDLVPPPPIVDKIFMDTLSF
Nuclear receptor subfamily 4 group A member 3 (Homo sapiens), sequence (Q92570 whole entry, the tested form may be a part): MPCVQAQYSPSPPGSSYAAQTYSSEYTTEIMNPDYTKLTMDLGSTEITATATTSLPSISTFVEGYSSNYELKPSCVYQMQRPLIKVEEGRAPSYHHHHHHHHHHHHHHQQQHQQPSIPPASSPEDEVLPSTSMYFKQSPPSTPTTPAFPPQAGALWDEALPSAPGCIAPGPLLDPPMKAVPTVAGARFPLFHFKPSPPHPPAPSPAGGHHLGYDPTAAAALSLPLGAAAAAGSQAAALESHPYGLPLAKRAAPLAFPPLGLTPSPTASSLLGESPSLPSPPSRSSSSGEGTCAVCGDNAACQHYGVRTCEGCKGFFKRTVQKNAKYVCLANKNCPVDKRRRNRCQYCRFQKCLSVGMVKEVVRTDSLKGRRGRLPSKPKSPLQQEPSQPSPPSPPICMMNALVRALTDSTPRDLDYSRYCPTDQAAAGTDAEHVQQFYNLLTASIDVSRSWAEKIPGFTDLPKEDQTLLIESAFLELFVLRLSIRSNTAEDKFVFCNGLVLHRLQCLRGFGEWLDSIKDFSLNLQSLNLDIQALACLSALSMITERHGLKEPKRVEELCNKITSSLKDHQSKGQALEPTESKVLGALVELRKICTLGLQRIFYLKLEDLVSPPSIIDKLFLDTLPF

For CCCCCCCC(=O)c1c(O)cc(O)cc1CC(=O)OCC [CYTOSPORONE B], the Activity [1] was “inactive”, the Activity [2] was “Dose-dependent effect” and the Activity (Mus musculus [3]) was 11.4 mM. The Activity [4] was “Active”, the fold change (FC) [5] was 6.23 and the Activity [6] was “inactive”. For the same compound, the Activity [7] was “inactive”, the EC50 [8] was 0.278 nM and the Activity [9] was “Active”. The “inhibition (INH)” value [10] was “>=40%”, the Activity [11] was “inactive” and the Activity [12] was “inactive”. The inhibition (NIH3T3) was “Active”, the Activity (BGC-823 [13]) was 20.1% and the Kd [14] was 1510 nM. For the same compound, the Activity (BGC-823 [15]) was “inactive”, the Activity [16] was “inactive” and the Activity [17] was “inactive”. The Activity (BGC-823 [18]) was “Active”, the Activity [19] was “Active” and the fold change (FC) [20] was 5. The Activity (BGC-823 [21]) was “Active”, the Kd [22] was 740 nM and the Activity [23] was “inactive”. The Activity [24] was “inactive”, the Activity [25] was “inactive” and the inhibition (Mus musculus [26]) was “Active”. The Activity (BGC-823 [27]) was 63.5%, the Activity [28] was “Active” and the Activity [29] was “Active”. For the same compound, the EC50 [30] was 0.115 nM.
